Drawing on ChEMBL document CHEMBL3758114, “Design, synthesis and biological evaluation of N-phenylquinazolin-4-amine hybrids as dual inhibitors of VEGFR-2 and HDAC” (Eur J Med Chem, 2016), this text covers IC50 for 25 molecules.

One experiment deals with MCF7. As to the kind of experiment: Antiproliferative activity against human MCF7 cells after 48 hrs by MTT assay. The format is functional, cell-based. As to conditions: MCF7, 48 h.
The target of experiment [1] is Vascular endothelial growth factor receptor 2 (Homo sapiens, UniProt P35968). As to the kind of experiment: Inhibition of VEGFR2 (unknown origin) preincubated for 5 mins followed by addition of ATP/gastrin precursor(Tyr87) biotinylated peptide cocktail incubated for 30 mins by ELISA. Put shortly: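 The kit enzyme, 100 ng VEGFR-2 in reaction cocktail, was preincubated with compound dilutions for 5 min at room temperature. The 30 min reaction ran at room temperature and was stopped with EDTA (50 mM, pH 8). Biotinylated peptide was captured on streptavidin wells for 60 min. Phospho-Tyr was detected with anti-pTyr-100 mAb, then HRP anti-mouse IgG, then TMB, read at 450 nm.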
Sequence of Vascular endothelial growth factor receptor 2 (P35968 whole entry): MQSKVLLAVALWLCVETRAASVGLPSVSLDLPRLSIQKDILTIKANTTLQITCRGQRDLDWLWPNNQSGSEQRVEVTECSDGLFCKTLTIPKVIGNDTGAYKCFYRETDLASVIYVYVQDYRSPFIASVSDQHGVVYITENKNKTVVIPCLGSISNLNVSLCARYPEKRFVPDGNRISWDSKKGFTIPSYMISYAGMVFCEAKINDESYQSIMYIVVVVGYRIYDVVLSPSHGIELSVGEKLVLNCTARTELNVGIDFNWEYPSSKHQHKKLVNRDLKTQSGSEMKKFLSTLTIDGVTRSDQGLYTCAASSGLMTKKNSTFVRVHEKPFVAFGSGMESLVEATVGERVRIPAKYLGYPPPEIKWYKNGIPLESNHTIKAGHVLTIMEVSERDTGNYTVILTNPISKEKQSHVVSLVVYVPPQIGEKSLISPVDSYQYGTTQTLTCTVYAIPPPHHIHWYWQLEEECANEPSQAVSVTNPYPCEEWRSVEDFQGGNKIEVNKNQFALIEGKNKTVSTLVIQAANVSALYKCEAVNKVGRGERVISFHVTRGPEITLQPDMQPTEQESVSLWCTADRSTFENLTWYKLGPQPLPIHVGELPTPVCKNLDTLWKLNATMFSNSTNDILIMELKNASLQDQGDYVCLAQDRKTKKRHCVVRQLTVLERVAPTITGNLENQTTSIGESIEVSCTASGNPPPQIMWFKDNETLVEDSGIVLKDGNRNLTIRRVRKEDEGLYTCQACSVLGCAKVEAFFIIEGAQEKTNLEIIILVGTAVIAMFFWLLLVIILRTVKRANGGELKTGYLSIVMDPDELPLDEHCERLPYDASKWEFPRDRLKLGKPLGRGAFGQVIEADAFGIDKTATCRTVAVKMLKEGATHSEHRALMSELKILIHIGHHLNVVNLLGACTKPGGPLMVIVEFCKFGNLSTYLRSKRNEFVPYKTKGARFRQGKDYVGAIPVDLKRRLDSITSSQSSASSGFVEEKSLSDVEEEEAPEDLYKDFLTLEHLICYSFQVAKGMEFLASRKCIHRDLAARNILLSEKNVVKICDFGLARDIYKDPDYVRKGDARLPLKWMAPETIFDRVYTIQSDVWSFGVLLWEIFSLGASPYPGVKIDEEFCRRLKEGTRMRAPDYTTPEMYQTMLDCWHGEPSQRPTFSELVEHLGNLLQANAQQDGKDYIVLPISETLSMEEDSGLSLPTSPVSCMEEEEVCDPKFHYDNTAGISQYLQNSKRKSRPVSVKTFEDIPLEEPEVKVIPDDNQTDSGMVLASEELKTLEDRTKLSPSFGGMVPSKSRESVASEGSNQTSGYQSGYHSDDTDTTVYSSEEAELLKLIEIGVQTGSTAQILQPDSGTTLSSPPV

For another experiment, the target named is Histone deacetylase. As to the kind of experiment: Inhibition of HDAC in human HeLa cell nuclear extracts preincubated for 15 mins followed by addition of Fluor de Lys as substrate for 1 hr by fluorometric assay. The format is cell-based.
The next experiment concerns the target Histone deacetylase 2 (Homo sapiens, UniProt Q92769). As to the kind of experiment: Inhibition of HDAC2 (unknown origin) preincubated for 15 mins followed by addition of Fluor de Lys as substrate for 1 hr by fluorometric assay. Put shortly:
(§1)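 Each isolated HDAC isoform was incubated with compound at a range of concentrations for 15 min at room temperature. The reaction was then started with Fluor de Lys substrate and run for 1 h at room temperature. Developer was added to stop it. Fluorescence was read at excitation 355 nm and emission 460 nm. The assay was run three independent times.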

The target of experiment [2] is T1, Protein deacetylase HDAC6 (Homo sapiens, UniProt Q9UBN7).
T1 sequence (Q9UBN7 whole entry): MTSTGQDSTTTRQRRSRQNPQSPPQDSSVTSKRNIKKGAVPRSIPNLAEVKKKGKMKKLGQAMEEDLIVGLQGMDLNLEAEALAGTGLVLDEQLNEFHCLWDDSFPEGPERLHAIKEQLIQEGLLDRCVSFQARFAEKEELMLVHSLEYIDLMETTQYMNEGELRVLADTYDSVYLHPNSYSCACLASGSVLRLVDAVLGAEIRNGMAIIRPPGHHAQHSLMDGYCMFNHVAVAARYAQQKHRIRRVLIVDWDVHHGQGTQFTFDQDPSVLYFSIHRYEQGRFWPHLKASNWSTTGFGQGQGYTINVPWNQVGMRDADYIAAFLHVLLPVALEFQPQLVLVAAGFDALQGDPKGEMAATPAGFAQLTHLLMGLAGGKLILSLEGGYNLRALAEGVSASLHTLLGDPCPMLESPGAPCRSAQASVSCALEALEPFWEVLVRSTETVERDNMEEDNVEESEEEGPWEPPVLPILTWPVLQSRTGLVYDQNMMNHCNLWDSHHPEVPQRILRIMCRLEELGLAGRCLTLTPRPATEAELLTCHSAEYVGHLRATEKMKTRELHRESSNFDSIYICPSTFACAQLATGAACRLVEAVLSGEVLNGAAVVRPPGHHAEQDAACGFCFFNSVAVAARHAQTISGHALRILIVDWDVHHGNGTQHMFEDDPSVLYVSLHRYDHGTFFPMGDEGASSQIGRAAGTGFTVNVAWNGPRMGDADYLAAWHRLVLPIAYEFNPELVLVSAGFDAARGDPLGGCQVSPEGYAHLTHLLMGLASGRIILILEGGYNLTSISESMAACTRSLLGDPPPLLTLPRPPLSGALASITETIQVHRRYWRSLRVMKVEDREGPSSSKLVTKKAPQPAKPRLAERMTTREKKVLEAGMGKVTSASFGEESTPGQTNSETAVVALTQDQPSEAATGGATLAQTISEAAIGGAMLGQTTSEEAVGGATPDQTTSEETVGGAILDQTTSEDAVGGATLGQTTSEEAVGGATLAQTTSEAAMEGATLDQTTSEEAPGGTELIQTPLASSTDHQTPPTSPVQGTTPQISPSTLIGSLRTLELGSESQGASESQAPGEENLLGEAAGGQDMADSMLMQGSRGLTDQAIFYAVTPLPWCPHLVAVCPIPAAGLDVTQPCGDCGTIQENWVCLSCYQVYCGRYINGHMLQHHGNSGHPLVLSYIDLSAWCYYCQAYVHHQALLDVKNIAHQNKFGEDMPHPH
In words: Inhibition of HDAC6 (unknown origin) preincubated for 15 mins followed by addition of Fluor de Lys as substrate for 1 hr by fluorometric assay. Put shortly:
as §1

For the next experiment, the target named is Histone deacetylase 1 (Homo sapiens, UniProt Q13547). In words: Inhibition of HDAC1 (unknown origin) preincubated for 15 mins followed by addition of Fluor de Lys as substrate for 1 hr by fluorometric assay. Put shortly: as §1
Sequence of Histone deacetylase 1 (Q13547 whole entry): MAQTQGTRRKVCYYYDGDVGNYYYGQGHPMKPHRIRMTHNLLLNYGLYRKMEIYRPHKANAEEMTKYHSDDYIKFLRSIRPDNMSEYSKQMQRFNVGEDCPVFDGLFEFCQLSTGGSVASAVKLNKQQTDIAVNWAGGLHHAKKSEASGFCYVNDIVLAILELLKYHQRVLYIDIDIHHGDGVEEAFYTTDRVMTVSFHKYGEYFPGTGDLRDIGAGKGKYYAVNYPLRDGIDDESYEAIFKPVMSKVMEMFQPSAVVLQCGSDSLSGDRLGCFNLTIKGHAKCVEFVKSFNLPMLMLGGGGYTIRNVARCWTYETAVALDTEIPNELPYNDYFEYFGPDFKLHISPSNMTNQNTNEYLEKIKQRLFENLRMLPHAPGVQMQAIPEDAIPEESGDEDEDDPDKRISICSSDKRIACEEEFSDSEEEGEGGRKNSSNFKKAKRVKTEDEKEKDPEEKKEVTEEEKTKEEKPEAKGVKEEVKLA
Another experiment addresses T2, Histone deacetylase 8 (Homo sapiens, UniProt Q9BY41).
T2 sequence (Q9BY41 whole entry): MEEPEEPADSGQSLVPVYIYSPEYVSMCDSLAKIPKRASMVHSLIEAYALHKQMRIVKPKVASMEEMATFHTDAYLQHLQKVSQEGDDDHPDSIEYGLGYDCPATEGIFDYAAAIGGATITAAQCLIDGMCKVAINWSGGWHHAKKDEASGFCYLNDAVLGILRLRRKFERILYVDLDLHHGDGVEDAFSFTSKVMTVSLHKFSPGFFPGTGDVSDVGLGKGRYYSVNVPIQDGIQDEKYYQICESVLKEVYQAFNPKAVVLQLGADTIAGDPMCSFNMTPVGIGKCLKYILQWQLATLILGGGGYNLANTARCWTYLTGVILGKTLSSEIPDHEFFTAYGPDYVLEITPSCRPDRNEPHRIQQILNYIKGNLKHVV
As to the kind of experiment: Inhibition of HDAC8 (unknown origin) preincubated for 15 mins followed by addition of Fluor de Lys as substrate for 1 hr by fluorometric assay. Put shortly:
as §1

Sequence of Histone deacetylase 2 (Q92769 whole entry, canonical isoform): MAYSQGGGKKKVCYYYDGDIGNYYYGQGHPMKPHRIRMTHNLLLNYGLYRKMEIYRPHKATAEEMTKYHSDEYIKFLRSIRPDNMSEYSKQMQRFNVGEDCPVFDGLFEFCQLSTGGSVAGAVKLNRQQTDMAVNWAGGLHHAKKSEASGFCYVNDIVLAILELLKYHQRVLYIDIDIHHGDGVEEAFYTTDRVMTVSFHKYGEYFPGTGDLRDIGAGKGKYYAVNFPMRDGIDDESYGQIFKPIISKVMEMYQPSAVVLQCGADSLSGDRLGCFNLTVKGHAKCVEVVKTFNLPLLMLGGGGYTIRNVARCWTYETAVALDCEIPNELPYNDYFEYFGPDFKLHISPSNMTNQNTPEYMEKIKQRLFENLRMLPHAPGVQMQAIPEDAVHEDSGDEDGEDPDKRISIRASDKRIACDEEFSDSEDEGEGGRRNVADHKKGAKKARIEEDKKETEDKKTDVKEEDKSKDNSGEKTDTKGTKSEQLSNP

As to `COc1cc2ncnc(Nc3ccc(Cl)cc3)c2cc1OCCCC(=O)NO`, the results for the half-maximal inhibitory concentration (IC50) (in the experiment with MCF7; in experiment [1]; against Histone deacetylase) were 85000 nM, 182 nM and 698 nM, respectively.

Regarding `COc1cc2ncnc(Nc3ccc(F)cc3)c2cc1OCCCCCC(=O)NO`, the IC50 in the experiment with MCF7 was determined as 18000 nM; in experiment [1] it was 524 nM; against Histone deacetylase it was 29 nM.

For the molecule `COc1cc2ncnc(Nc3ccc(Cl)cc3)c2cc1OCCCCC(=O)NO`, the results for the IC50 (in the experiment on MCF7; in experiment [1]; against Histone deacetylase) were 61000 nM, 220 nM and 132 nM, respectively.

For `COc1cc2ncnc(Nc3ccccc3F)c2cc1OCCCC(=O)NO`, the IC50 is above 100000 nM in the experiment with MCF7, 865 nM in experiment [1] and 673 nM at Histone deacetylase.

On to `COc1cc2ncnc(Nc3ccc(Cl)cc3)c2cc1OCCCCCC(=O)NO`, for which the concentration for half-maximal inhibition (IC50) in the experiment on MCF7 stood at 4000 nM; in experiment [1] it was 313 nM; at Histone deacetylase, 11 nM.

For `COc1cc2ncnc(Nc3ccccc3Cl)c2cc1OCCCCC(=O)NO`, the half-maximal inhibitory concentration (IC50) is 78000 nM with MCF7, 832 nM in experiment [1] and 128 nM against Histone deacetylase.

With `COc1cc2ncnc(Nc3ccccc3F)c2cc1OCCCCC(=O)NO`, the half-maximal inhibitory concentration (IC50) in the experiment with MCF7 was above 100000 nM; in experiment [1], 840 nM; at Histone deacetylase, 554 nM.

Take `COc1cc2ncnc(Nc3ccc(F)cc3)c2cc1OCCCC(=O)NO`: the half-maximal inhibitory concentration (IC50) in the experiment on MCF7 is above 100000 nM; in experiment [1] it was 376 nM; on Histone deacetylase it was 1340 nM.

For `COc1cc2ncnc(Nc3ccc(Br)cc3)c2cc1OCCCC(=O)NO`, the IC50 with MCF7 worked out at 52000 nM; in experiment [1], 98 nM; against Histone deacetylase it was 545 nM.

As to `COc1cc2ncnc(Nc3ccccc3Br)c2cc1OCCCCCCC(=O)NO`, the results for the IC50 (in the experiment on MCF7; in experiment [1]; on Histone deacetylase) were 2600 nM, above 10000 nM and 8.8 nM, respectively.

`COc1cc2ncnc(Nc3ccc(Br)cc3)c2cc1OCCCCCCC(=O)NO`: the IC50 worked out at 3.3 nM against Histone deacetylase 2; 16.4 nM in experiment [2]; 850 nM in the experiment with MCF7; 1.8 nM on Histone deacetylase 1; 74 nM in experiment [1]; 4.6 nM against Histone deacetylase 8. The 50% inhibitory concentration (IC50) against Histone deacetylase was determined as 2.2 nM.

As for `COc1cc2ncnc(Nc3ccccc3Br)c2cc1OCCCCCC(=O)NO`, the figures for the IC50 (with MCF7; in experiment [1]; at Histone deacetylase) were 17000 nM, above 10000 nM and 31 nM, respectively.

In the case of `COc1cc2ncnc(Nc3ccccc3Cl)c2cc1OCCCC(=O)NO`, the 50% inhibitory concentration (IC50) with MCF7 was above 100000 nM; in experiment [1] it was 857 nM; at Histone deacetylase it was 1255 nM.

For `COc1cc2ncnc(Nc3ccccc3Br)c2cc1OCCCCC(=O)NO`, the 50% inhibitory concentration (IC50) in the experiment on MCF7 is 33000 nM; in experiment [1], above 10000 nM; against Histone deacetylase, 74 nM.

As to `COc1cc2ncnc(Nc3ccc(F)cc3)c2cc1OCCCCCCC(=O)NO`, the figures for the 50% inhibitory concentration (IC50) (in the experiment with MCF7; in experiment [1]; against Histone deacetylase) were 2400 nM, 270 nM and 8.5 nM, respectively.

For `COc1cc2ncnc(Nc3ccc(Br)cc3)c2cc1OCCCCCC(=O)NO`, the results for the 50% inhibitory concentration (IC50) (with MCF7; in experiment [1]; at Histone deacetylase) were 3500 nM, 153 nM and 12 nM, respectively.

Take `COc1cc2ncnc(Nc3ccccc3Cl)c2cc1OCCCCCC(=O)NO`: the IC50 amounted to 15000 nM in the experiment with MCF7, 685 nM in experiment [1] and 29 nM at Histone deacetylase.

For `COc1cc2ncnc(Nc3ccccc3F)c2cc1OCCCCCC(=O)NO`, the half-maximal inhibitory concentration (IC50) in the experiment on MCF7 worked out at 84000 nM; in experiment [1], 918 nM; on Histone deacetylase it was 145 nM.

On to `COc1cc2ncnc(Nc3ccc(F)cc3)c2cc1OCCCCC(=O)NO`, for which the 50% inhibitory concentration (IC50) was 74000 nM with MCF7, 455 nM in experiment [1] and 139 nM against Histone deacetylase.

Regarding `COc1cc2ncnc(Nc3ccccc3Cl)c2cc1OCCCCCCC(=O)NO`, the half-maximal inhibitory concentration (IC50) in the experiment on MCF7 was determined as 7800 nM; in experiment [1] it was 364 nM; at Histone deacetylase, 18 nM.

`O=C(CCCCCCC(=O)Nc1ccccc1)NO` [VORINOSTAT] gave an IC50 in experiment [1] above 10000 nM.

`COc1cc2ncnc(Nc3ccccc3Br)c2cc1OCCCC(=O)NO` came in with an IC50 against Histone deacetylase of 840 nM.

Take `COc1cc2ncnc(Nc3ccc(Cl)cc3)c2cc1OCCCCCCC(=O)NO`: the values for the IC50 (in the experiment on MCF7; in experiment [1]; at Histone deacetylase) were 1700 nM, 215 nM and 3.2 nM, respectively.

For the molecule `COc1cc2ncnc(Nc3ccc(Br)cc3)c2cc1OCCCCC(=O)NO`, the half-maximal inhibitory concentration (IC50) in the experiment with MCF7 was found to be 36000 nM; in experiment [1] it was 59 nM; on Histone deacetylase, 68 nM.

For `COc1cc2ncnc(Nc3ccccc3F)c2cc1OCCCCCCC(=O)NO`, the 50% inhibitory concentration (IC50) with MCF7 was found to be 15000 nM; in experiment [1], 754 nM; at Histone deacetylase, 32 nM.
